RGS4 block = RGS4 inhibitors, primary screen, cell-based, HEK293 M3R inducible RGS4, calcium flux | Regulator of G-protein signaling 4 (Homo sapiens), P49798 | Fluo-4 calcium flux; stronger effect = higher value; triggered by carbachol at its EC20 | B-score at 10 µM | hit rate 0.45% among 310,000 | AID 463165, 2010;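 active = B-score, a plate-corrected calcium signal, over three deviations above library mean, with baseline fluorescence within five deviations of library mean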;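 also: RGS4 expression induced by doxycycline in cells with stable M3 receptor; B-score is computed from the integrated fluorescence ratio over baseline after carbachol; higher B-score means a larger calcium signal and so more RGS4 inhibition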
Target sequence (P49798 whole entry, looked up): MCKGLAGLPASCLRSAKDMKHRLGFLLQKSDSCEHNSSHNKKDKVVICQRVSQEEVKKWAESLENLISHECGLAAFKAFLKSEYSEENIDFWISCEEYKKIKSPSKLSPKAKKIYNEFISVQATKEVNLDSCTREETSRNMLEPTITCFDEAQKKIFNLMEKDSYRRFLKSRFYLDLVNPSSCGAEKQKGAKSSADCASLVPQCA
MrgX1 allo act = positive allosteric modulators of MrgX1, primary screen, HEK293 cells, Fluo-4 calcium flux | Mas-related G-protein coupled receptor member X1 (Homo sapiens), Q96LB2 | FDSS; stronger effect = higher value | B-score at 10 µM | hit rate 0.63% among 310,000 | AID 588675, 2011;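 active = plate-corrected calcium response at least 3 library SD above typical, normal starting fluorescence, not activating the receptor alone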;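 also: compound read alongside a low EC10 to EC30 dose of BAM8-22 agonist; peak minus trough fluorescence over baseline measured at the second addition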
Target sequence (Q96LB2 whole entry, looked up): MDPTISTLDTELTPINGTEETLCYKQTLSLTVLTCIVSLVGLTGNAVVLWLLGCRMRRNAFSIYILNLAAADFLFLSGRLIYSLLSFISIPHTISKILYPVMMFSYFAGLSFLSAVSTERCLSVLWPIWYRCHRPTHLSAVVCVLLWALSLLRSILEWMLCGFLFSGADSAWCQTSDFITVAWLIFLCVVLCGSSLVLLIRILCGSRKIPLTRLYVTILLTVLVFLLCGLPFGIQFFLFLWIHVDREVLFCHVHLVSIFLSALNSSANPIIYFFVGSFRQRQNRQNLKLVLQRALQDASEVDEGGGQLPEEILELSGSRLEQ
RGS4 pot = RGS4 potentiators or activators, primary screen, cell-based, HEK293 M3R inducible RGS4, calcium flux; carbachol calcium flux Fluo4; stronger effect = lower value; B-score at 10 µM; hit rate 0.92% among 310,000; AID 463111, 2010;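 active = B-score of the integrated calcium signal more than 4 SD below the library mean, with starting fluorescence not abnormally high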;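 also: negative B-score means reduced calcium response which marks RGS4 activation or potentiation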
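Material: Inducible-RGS4 HEK293 cells carrying M3 receptor; also added: carbachol at ECmax as muscarinic agonist stimulus; incubation: compound preincubation 20 min at room temperature before agonist; signal: Fluo4-AM (2 µM) calcium-flux fluorescence, kinetic read; measure: integrated calcium ratio converted to B score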
MrgX1 ag = agonists of human MrgX1 receptor, primary screen, HEK293 cells, Fluo-4 calcium flux. Mas-related G-protein coupled receptor member X1 (Homo sapiens), Q96LB2. B-score at 10 µM. hit rate 0.44% among 310,000. Fluo-4 calcium fluorescence, agonist mode; stronger effect = higher value;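 active = calcium response B-score plate-corrected fluorescence ratio at least 3 library SD, with starting fluorescence B-score inside 5 SD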
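System: HEK293 cells stably expressing human MrgX1 receptor; Dosing: test compound in the initial addition of three; Schedule: overnight plating, then 30 min 37 °C plus 30 min room-temperature dye loading; Detection: kinetic calcium dye fluorescence, Fluo-4 NW; Controls: per-plate positive and negative controls for Z′ factor.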
MrgX1 antag = antagonists of human MrgX1 receptor, primary screen, HEK293 cells, Fluo-4 calcium flux; AID 588676, 2011; BAM8-22 antagonism; stronger effect = lower value; B-score at 10 µM; Mas-related G-protein coupled receptor member X1 (Homo sapiens), Q96LB2; hit rate 1.3% among 310,000;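 active = calcium-response B-score plate-corrected more than 3 library SD below zero, starting fluorescence within 5 deviations, no agonist response on first addition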;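 also: peak minus trough fluorescence over baseline after final BAM8-22 challenge near maximal dose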
MrgX1 PAM conf = MrgX1 positive allosteric modulators, duplicate retest, confirmation, HEK293 cells, Fluo-4 calcium flux | shares compounds with MrgX1 allo act | Fluo-4 calcium fluorescence, FDSS | activation (ratio percentage), % at 10 µM | hit rate 13% among 1,200 | AID 602413, 2012;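 active = ratio at least 3 SD above the weak peptide control, stable starting fluorescence, no direct agonism earlier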;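 also: compound followed by low BAM8-22 agonist challenge near EC20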
HEK293 Ca flux = nonspecific calcium signal in parental HEK293, confirmation, counter-screen for MrgX1 antagonist project, parental HEK293 cells, Fluo-4 calcium flux; AID 624111, 2012; shares compounds with MrgX1 antag; hit rate 2% among 4,000; fluorescence ratio F(max-min)/F0 at 10 µM; Fluo-4 calcium fluorescence, FDSS;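 active = duplicate-averaged calcium fluorescence ratio at least three times the standard deviation of buffer wells, a nonspecific response in parental cells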
HEK293 Ca counter = calcium response in parental HEK293 cells, primary screen, counter-screen for MrgX1 allosteric activator project, cell-based, Fluo-4 calcium flux, duplicate; shares compounds with MrgX1 antag; Fluo-4 fluorescence ratio; stronger effect = higher value; fluorescence ratio F(max-min)/F0 at 10 µM; hit rate 0.4% among 4,000;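 active = calcium fluorescence ratio, averaged over duplicates, at least 3 SD of the buffer-well ratio, meaning a nonspecific response in receptor-free cells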;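 also: untransfected parental HEK293 lacking MrgX1 used as counterscreen for MrgX1 allosteric activators; fluorescence change taken during the second addition on a kinetic imager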
HEK293 Ca cntr2 = calcium response in parental HEK293 cells, primary screen, counter-screen for MrgX1 agonist project, cell-based, Fluo-4 calcium flux, duplicate, agonist mode; fluorescence ratio F(max-min)/F0 at 10 µM; Fluo-4 calcium fluorescence (FDSS); stronger effect = higher value; shares compounds with MrgX1 antag; hit rate 8.7% among 4,000;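 active = calcium fluorescence ratio at least three times the spread of buffer wells, meaning a non-specific response in parental cells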
* hit, by the source's call; i = inactive; x = no result given. An excerpt weighted towards active compounds, which were near 3.5% of everything screened.

SMILES | RGS4 block | MrgX1 allo act | RGS4 pot | MrgX1 ag | MrgX1 antag | MrgX1 PAM conf | HEK293 Ca flux | HEK293 Ca counter | HEK293 Ca cntr2
Cc1nc2cc(C)c(C)cc2s1 | i | i | i | i | i | x | x | x | x
COc1ccc(-c2nnc(NC(=O)c3cc(C)on3)s2)cc1 | i | 8.2* | i | i | i | i | i | i | i
Cc1ccccc1Nc1ncnc2c1cnn2-c1ccccc1 | i | 11* | i | i | i | i | i | i | i
Cc1[nH]ncc1-c1nc2ccccc2[nH]1 | i | 13* | i | i | i | i | i | i | i
CC(C)(C)c1ccc(-n2ncc3c2CCCC3NC(=O)CCN2CCCCC2=O)cc1 (stereo not drawn) | i | i | i | i | i | x | x | x | x
CC(=O)NCC(=O)NC1CCCc2c1cnn2-c1ccc(C(C)(C)C)cc1 (stereo not drawn) | i | 9* | i | i | i | i | i | i | i
Cc1c(Cl)cccc1NC(=O)CC1NCCNC1=O (stereo not drawn) | i | 13* | i | i | i | i | i | i | i
CCN1CCN(c2nc(Nc3ccc(NC(C)=O)cc3)nc(Nc3ccc(NC(C)=O)cc3)n2)CC1 | i | 29* | i | i | i | i | i | i | i
CCCn1c(=O)c(C(=O)Nc2cccc(C)c2)c(O)c2ccccc21 | i | 7.2* | i | i | i | i | i | i | i
O=C(O)Cc1cn(Cc2cccc(Cl)c2)c2ccccc12 | i | i | i | i | i | x | x | x | x
Cc1ccc(NC(=O)N2CCCC2C(=O)NCC2CCCCC2)cc1 (stereo not drawn) | i | 10* | i | i | i | i | i | i | i
C=CCSc1nc(N)c(C(=O)Nc2ccccc2)cc1C#N | i | i | i | i | i | x | x | x | x
COc1cccc(CNC(=O)CSc2nc3ccc(C)cc3[nH]2)c1 | i | i | i | i | i | x | x | x | x
COc1ccccc1C(=O)COC(=O)c1cc([N+](=O)[O-])ccc1N1CCOCC1 | i | i | i | i | i | x | x | x | x
CNC(=O)CSc1nc2cccnc2n1-c1ccc(F)cc1 | i | i | i | i | i | x | x | x | x
CCO/N=C(\C)c1c(O)c2ccccc2n(C)c1=O | i | i | i | i | i | x | x | x | x
CCCn1c(=O)c(C(=O)NCCCc2ccccc2)c(O)c2ccccc21 | i | 6.8* | i | i | i | i | i | i | i
Cn1c(=O)c(C(=O)c2ccc(S(C)(=O)=O)c(Cl)c2Cl)c(O)c2ccccc21 | i | i | i | i | i | x | x | x | x
O=C(CC1C(=O)NCCN1Cc1ccccc1)NCCN1CCCCC1=O (stereo not drawn) | i | 9.4* | i | i | i | i | i | i | i
Nc1c(C(=O)N2CCCCCC2)oc2ccccc12 | i | 10* | i | i | i | i | i | i | i
CC(C)(C)c1ccc(C2=CC(c3ccccc3)n3ncnc3N2)cc1 (stereo not drawn) | i | 9.3* | i | i | i | i | i | i | 57*
COC(=O)c1cc(Sc2c(Cl)cccc2Cl)ccn1 | i | 46* | i | i | i | 20%* | i | i | i
COc1ccc(Cl)cc1NC(=O)COC(=O)CCCN1C(=O)c2ccccc2C1=O | i | i | i | i | i | x | x | x | x
COc1ccc(C(=O)/C=C/c2ccc(O)cc2)cc1 | i | i | i | i | i | x | x | x | x
COc1cccc(SCc2noc(C(=O)NCCC(C)C)c2C(=O)NCCC(C)C)c1 | i | i | i | i | i | x | x | x | x
SMILES | RGS4 block | MrgX1 allo act | RGS4 pot | MrgX1 ag | MrgX1 antag | MrgX1 PAM conf | HEK293 Ca flux | HEK293 Ca counter | HEK293 Ca cntr2
Cc1cc(C)n(-c2ccc(C(=O)NC3CCCCC3)cc2)n1 | i | 9.8* | i | i | i | i | i | i | i
Cc1cc(C)n(C(=O)CNc2ccc(C)c(C)c2)n1 | i | 8.6* | i | i | i | i | i | i | i
C[n+]1cccc(C2C(C#N)=C(N)Oc3c2ccc2ccccc32)c1 (stereo not drawn) | i | i | i | i | i | x | x | x | x
CC1CCc2c(C(=O)Nc3ccccn3)csc2C1 (stereo not drawn) | i | 8.3* | i | i | i | i | i | i | i
Cc1ccc2[nH]cc(C(=O)CCl)c2c1 | i | 7.4* | i | i | i | i | i | i | i
NS(=O)(=O)c1cccc(NC(=O)c2ccno2)c1 | i | i | i | i | i | x | x | x | x
COc1ccc(C(=O)Nc2scc(-c3ccc(Cl)cc3Cl)c2C(N)=O)cc1 | i | 27* | i | i | i | 20%* | i | i | i
Cc1sc(NC(=O)c2cc(-c3ccc(Cl)cc3)nc3ccccc23)c(C(N)=O)c1C | i | i | i | i | i | x | x | x | x
COc1ccc(Nc2nc(-c3ccccc3)c(C(=O)Nc3cccnc3)s2)cc1 | i | i | i | i | i | x | x | x | x
COc1nccc(Nc2ccccc2)c1C#N | x | i | x | i | i | x | x | x | x
COCCN1C(=O)N[C@@H](c2cccc(C(F)(F)F)c2)[C@H](C(=O)OC)[C@H]1C | i | i | i | i | i | x | x | x | x
CCOC(=O)NC(=O)CSc1nc(-c2ccc(C)c(C)c2)cn1-c1ccccc1 | i | i | i | i | i | x | x | x | x
O=C(COc1ccccc1F)NC12CC3CC(CC(C3)C1)C2 | i | 6.6* | i | i | i | i | i | i | i
CCn1ncc(/C=C/C(=O)NCc2cnn(C)c2C)c1C | i | i | i | i | i | x | x | x | x
